The list is not random: actives were taken first. Their share in the collection is about 3.1%.
HSF-1 act = HSF-1 activators, primary screen, NIH3T3-HGL cells, MG132 stress, luminescence, single point; NIH3T3-HGL HSF-1 luciferase reporter, 8 h; 100% = twice DMSO control signal; activation, % at 9 µM; 300,000 tested, 1.7% active; AID 504408, 2011;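 active means mean replicate activation of at least 50% with a set share of replicates each reaching 50%; inconclusive means only one of those two conditions met; inactive means mean below 50% and too few replicates reaching it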;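 further: 0% = median of the neutral control wells and 100% = twice that signal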
HSP90 inh = HSP90 inhibitors, primary screen, cell lysate, luminescence. 290,000 tested, 0.91% active. Heat shock protein HSP 90 (rabbit reticulocyte lysate; luciferase refolding). inhibition, % at 5.6 µM. Rabbit reticulocyte lysate, luciferase refolding luminescence, 3 h. AID 1789, 2009;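 active means inhibition above the screen-wide mean plus 3 SD, computed separately per campaign, cut at about 16% in these data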;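 further: 0% = DMSO wells and 100% = 60 µM geldanamycin wells; inhibitors lower the luminescence because luciferase stays unfolded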
HSF1 inh = HSF1 inhibitors in luciferase reporter cells, primary screen, cell-based, NIH3T3, luminescence | 300,000 tested, 0.77% active | NIH3T3-HGL HSE-luciferase, MG132-induced, luminescence 8 h; active compounds read low | activity change, negative = inhibition, % at 7.5 µM (by protocol) | AID 2098, 2009;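 active means more than half of replicate wells show activity change below -50%, luminescence cut by over half; inconclusive means some wells, but at most half, below -50%; inactive means no replicate well below -50%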;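 further: luciferase reports HSF-1 transcriptional activity via heat shock element; 0% = median of DMSO wells and -100% = zero luminescence signal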
Hsp70 activator = Hsp70 transcriptional activators, primary screen, cell-based, HeLa, Hsp70 promoter luciferase, luminescence, 10 µM; HeLa Hsp70 promoter luciferase reporter; scaled: vehicle 0, proteasome-inhibitor control 100%; activation, % at 10 µM; 200,000 tested, 0.04% active; AID 1203, 2008;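 active means activation above the mean across all tested compounds plus 3 SD, cutoff set per campaign, cut at about 5.5% in these data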;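 further: 100% = MG132 at 30 µM as the positive control and 0% = DMSO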
TbHK1 inh = Trypanosoma brucei hexokinase 1 inhibitors, primary screen, biochemical, G6PDH-coupled NADH absorbance, MLSCN library | inhibition, % at 10 µM | recombinant TbHK1, G6PDH-coupled NADH A340 | AID 1430, 2008 | 220,000 tested, 0.11% active;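 active means inhibition of 50% or more in the single-dose primary screen; inactive means inhibition below 50%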
HKDC1 inh = HKDC1 hexokinase inhibitors, primary screen, biochemical, fluorescence, uHTS; 340,000 tested, 0.16% active; inhibition, % at 20 µM; recombinant HKDC1, G6PDH/diaphorase resazurin coupled fluorescence;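 active means inhibition above about 35% when tested at 20 µM, limit read from the data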;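 further: plate controls were DMSO wells with enzyme for no effect and DMSO wells lacking enzyme for full effect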
Target sequence (Q2TB90 whole entry, looked up): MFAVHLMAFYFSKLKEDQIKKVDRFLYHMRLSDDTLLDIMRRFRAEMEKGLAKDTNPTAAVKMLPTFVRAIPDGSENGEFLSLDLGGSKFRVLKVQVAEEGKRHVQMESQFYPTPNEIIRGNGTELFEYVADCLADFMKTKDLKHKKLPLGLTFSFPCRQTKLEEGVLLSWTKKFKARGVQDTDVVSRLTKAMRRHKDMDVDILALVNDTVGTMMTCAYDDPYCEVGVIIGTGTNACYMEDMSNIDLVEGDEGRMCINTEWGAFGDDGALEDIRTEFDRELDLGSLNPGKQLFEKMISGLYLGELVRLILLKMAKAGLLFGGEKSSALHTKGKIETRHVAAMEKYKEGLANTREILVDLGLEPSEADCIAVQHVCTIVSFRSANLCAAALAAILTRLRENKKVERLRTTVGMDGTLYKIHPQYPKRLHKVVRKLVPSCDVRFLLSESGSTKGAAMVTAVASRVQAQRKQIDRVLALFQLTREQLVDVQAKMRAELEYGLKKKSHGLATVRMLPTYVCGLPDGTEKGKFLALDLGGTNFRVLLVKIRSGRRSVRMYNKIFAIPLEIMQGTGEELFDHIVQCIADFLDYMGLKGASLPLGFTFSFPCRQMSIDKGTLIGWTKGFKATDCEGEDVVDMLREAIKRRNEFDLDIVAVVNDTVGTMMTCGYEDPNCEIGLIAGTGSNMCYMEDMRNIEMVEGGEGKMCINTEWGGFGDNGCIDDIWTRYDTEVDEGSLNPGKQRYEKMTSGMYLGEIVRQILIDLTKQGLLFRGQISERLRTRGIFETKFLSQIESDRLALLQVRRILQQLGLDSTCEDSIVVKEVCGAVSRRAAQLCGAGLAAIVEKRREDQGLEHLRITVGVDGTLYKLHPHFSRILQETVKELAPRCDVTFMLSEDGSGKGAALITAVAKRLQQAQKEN
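Incubation: 90 min at room temperature in dark / Material: recombinant HKDC1 (HK5) hexokinase enzyme, produced in-house / Quantity: enzyme 5 µg/mL final / Compound: one dose of 20 µM, 1% DMSO / Reagent: glucose and ATP substrates / Buffer or medium: Tris pH 8.0 buffer with MgCl2, Tween-20, BSA, BME / Technique: resorufin fluorescence at 613 nm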
Numbers without * were called inactive; u = inconclusive; x = not tested or not shown.

SMILES | HSF-1 act | HSP90 inh | HSF1 inh | Hsp70 activator | TbHK1 inh | HKDC1 inh
CCc1ccc(-c2nc(CSCC(=O)NC3CC3)c(C)o2)cc1 | -77.5 | -0.7 | -71.1* | x | x | -0.6
O=C(Nc1ccc2c(c1)CCCN2C(=O)c1cccs1)c1cccc(F)c1 | 59.5* | -0.2 | 35.4 | x | x | 3.4
C[C@H]1NC(=O)[C@]2(C)[C@@H](c3ccccc3)[C@H]3COc4ccccc4[C@H]3N2C1=O | x | x | x | x | x | 2.0
CC(C)(C)C1CCc2onc(C(=O)NC3CCCC3)c2C1 (centres undefined) | -4.6 | 3.8 | -7.8 | -0.2 | -4.2 | -6.7
CC(C)Cn1c(/C=N/Nc2nc3ccccc3[nH]2)nc2ccccc21 | 3.5 | 0.4 | 2.8 | -0.1 | -5.0 | -32.3
CCCNC(=O)N1CCCC(C(=O)c2cccc(Cl)c2)C1 (centres undefined) | -65.2 | 2.2 | -53.7* | -0.3 | 0.5 | -8.4
Cc1cccc(-n2cnc3c(c2=O)c2nc4ccccc4nc2n3Cc2ccco2)c1 | 104.4* | x | 101.4 | x | x | -4.7
O=C1NC(=O)C2(CCc3ccccc32)N1 (centres undefined) | -81.6 | -1.4 | -77.2* | 0.0 | 0.3 | -4.4
Cc1cccc(N(CC(=O)NC(C)C)C(=O)CCC(=O)Nc2nccs2)c1 | 0.3 | -3.6 | -4.3 | x | x | -7.7
N#CC1=C(N)Oc2c(ccc3ccccc23)C1c1ccsc1 (centres undefined) | 65.3* | -9.2 | 45.2 | 0.2 | -3.7 | 10.8
c1ccc(OCc2cc(-c3ccccc3)no2)cc1 | 61.3* | 1.7 | 20.3 | 0.0 | -0.1 | -0.3
O=C(OC1CO[C@H]2O[C@@H]1[C@H](OC(=O)c1ccccc1)[C@H]2OC(=O)c1ccccc1)c1ccccc1 (some centres undefined) | 6.0 | x | -5.5 | x | x | -2.0
Cc1nc(C)c(C(=O)N2CCCC(C(=O)c3cc(F)ccc3F)C2)s1 (centres undefined) | 12.0 | 1.9 | 0.9 | x | x | 7.6
O=[N+]([O-])c1cc([N+](=O)[O-])c(Oc2cc(Cl)ccc2Cl)cc1NC1CCCCCCC1 | -2.2 | 1.7 | -6.1 | x | x | 1.3
Cc1ccc(-c2cnn(-c3cccc(C(F)(F)F)c3)c2N)cc1 | 53.1* | -2.8 | 18.2 | -0.1 | 6.2 | -6.7
Cc1ccc(SCc2[nH]nc3c2C(c2ccco2)C(C#N)=C(N)O3)cc1 (centres undefined) | 29.4 | 5.4 | 19.3 | -0.3 | 8.2 | 8.3
CC(C)C(=O)Nc1cccc(C(=O)Nc2cc([N+](=O)[O-])ccc2Cl)c1 | -1.4 | -2.5 | -9.0 | -0.1 | 4.0 | -8.1
Cc1ccc(C)c(OCc2cc(C(=O)N3CCN(c4ccccc4)CC3)no2)c1 | 55.6* | 2.9 | 38.3 | x | x | -0.1
Nc1c(-c2ccc(Cl)cc2)cnc2c(-c3ccc(F)cc3)cnn12 | 6.5 | -3.0 | 4.3 | x | x | -3.7
C/C(=N\NC(=O)c1cccc2ccccc12)c1ccccn1 | -4.8 | -2.3 | 4.8 | x | x | -13.5
Cc1nc2c(C)c(C)c(C)c(C)c2nc1C | 5.8 | -0.5 | -2.9 | x | -17.5 | 0.3
Cc1noc(C)c1COc1ccc(C(=O)OCC(=O)Nc2c(C)n(C)n(-c3ccccc3)c2=O)cc1 | -62.5 | -1.9 | -55.7* | -0.5 | 1.3 | -4.9
O=c1c2ccccc2nc(SCc2nnc(-c3ccccc3Br)o2)n1Cc1ccco1 | 96.7* | 4.3 | 63.5 | -0.3 | 10.1 | -13.2
Cc1ccccc1NC(=O)c1nc(S(C)(=O)=O)ncc1Cl | 113.3* | 4.5 | 87.1 | x | x | -7.0
Cc1cc(C(=O)CN2C(=O)C(=O)N(CC(C)C)C2=O)c(C)n1C1CC1 | x | x | x | x | x | -5.0
SMILES | HSF-1 act | HSP90 inh | HSF1 inh | Hsp70 activator | TbHK1 inh | HKDC1 inh
COc1ccc(Nc2c(-c3ccco3)nc3ccc(C)cn23)cc1 | 22.6 | -1.8 | 7.9 | -0.2 | 2.6 | -3.1
Clc1ccccc1CSc1nnc(-c2ccccn2)n1Cc1ccco1 | 119.6* | 4.3 | 95.9 | -0.5 | -3.4 | 1.7
O=C(N/N=C/c1ccccc1[N+](=O)[O-])c1cccs1 | 60.6* | -2.3 | 38.6 | x | -24.9 | -5.8
Cc1cc(S(=O)(=O)N2CCCC2)ccc1OCC(=O)NCc1ccccn1 | 0.0 | -7.9 | 4.7 | x | x | -2.9
Cn1c(=O)c2cn(-c3ccc4c(c3)OCCO4)cc2n(C)c1=O | -72.8 | -0.5 | -66.8* | 0.2 | -7.7 | 1.4
O=C(Nc1ccc(C(F)(F)F)cc1)C1CCN(c2cnccn2)CC1 | 1.8 | -4.1 | -2.4 | x | x | -1.6
CCN(CC)CCCn1c(=S)[nH]c2ncccc2c1=O | 61.8* | 2.4 | 16.3 | -0.4 | -24.6 | -0.3
O=S(=O)(NCc1ccccn1)c1ccc2ccccc2c1 | 72.3* | 4.6 | 37.5 | x | x | -6.1
CN(CCc1cn[nH]c1)Cc1nc(C(c2ccccc2)c2ccccc2)no1 | 45.8 | -3.1 | 6.4 | -0.4 | -4.8 | -10.9
CCOc1ccc(-c2ccc(C=O)o2)c([N+](=O)[O-])c1 | 109.0* | 0.9 | 84.2 | -0.3 | -14.7 | 7.0
Cc1cccc(/C=C\c2nc3ccccc3c(=O)[nH]2)c1 | 34.1 | 2.2 | 18.7 | 0.3 | -18.4 | -7.4
CS(=O)(=O)N(CC(=O)N1CCOCC1)c1ccccc1Br | -15.7 | -3.9 | -8.9 | x | x | -8.3
O=C(NCc1ccccc1F)c1ccc2c(c1)OCO2 | -1.1 | 5.9 | 6.2 | -0.3 | 8.7 | -3.7
Oc1ccc(N=Cc2ccc(OCc3ccccc3)cc2)cc1 | 64.7* | -0.3 | 40.1 | -0.1 | 2.9 | -0.4
CCOc1ccc(CCNC(=O)CN2C(=O)NC3(CCCCC3)C2=O)cc1OCC | -4.7 | x | -3.8 | x | x | -1.4
COc1ccc(C(C)=O)cc1CSc1ccc(S(=O)(=O)N2CCCCC2)cn1 | x | x | x | x | x | 2.9
Cc1ccc(Nc2nnc(SCC(=O)Nc3cccc(S(=O)(=O)NC4=NCCCCC4)c3)s2)cc1 | 85.7* | -0.6 | 31.3 | -0.3 | -1.7 | -1.5
COc1ccc(OC)c(NC(=O)CS(=O)(=O)Cc2ccccc2)c1 | -71.3 | 1.2 | -60.5* | x | x | -3.8
Cc1cccc2sc(NC(=O)Cn3c(C)csc3=O)nc12 | x | x | x | x | x | 0.5
Cc1c(/C=N/Nc2nc3ccccc3[nH]2)c2ccccc2n1C | 331.9* | 3.2 | 263.2 | x | -37.1 | -12.2
CCOc1ccc(S(=O)(=O)N(CC)CC)cc1NC(=O)CSCc1c(C)noc1C | 3.1 | x | -0.7 | x | x | 1.0
CC(C)(C)CC(=O)Nc1nnc(SCC(=O)N2CCCCC2)s1 | 13.4 | -2.4 | 3.3 | x | x | -1.6
O=S(=O)(c1ccc(Cl)cc1)N1CCN(C(=S)NCC2CCCO2)CC1 (centres undefined) | 21.9 | -5.0 | -0.5 | x | x | -5.6
COc1ccc(CN2CCN(S(=O)(=O)c3ccccc3)CC2)cc1Br | -69.3 | -1.2 | -61.1* | -0.4 | -9.7 | -1.6
C/C(=N\N=c1/sc2ccccc2n1C)c1ccc(N2CCOCC2)cc1 | 66.0* | 1.1 | 25.3 | 0.7 | -10.0 | -10.6

Source: PubChem BioAssay (several laboratories)
